# Bioassay records from PubChem.
# RAM inhibit – yeast RAM network inhibition; actives 1.8% (n = 190,000); S. cerevisiae dse1pr::URA3 reporter, 5-FOA growth OD615, 2 d; analog-sensitive cbk1-as2 kinase mutant strain; inhibition, % at 50 µM;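 active = inhibition above a set limit, 3 SD over mean compound inhibition, cut at about 8.4% in these data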;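 note: inhibition rescues growth on 5-FOA so higher OD means more RAM inhibition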
# L major viab – inhibitors of Leishmania major promastigote growth; Leishmania major promastigotes, resazurin fluorescence viability; inhibition, % at 10 µM; actives 9% (n = 200,000); AID 1063; in the data active = inhibition above about 50%;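 note: promastigotes grown with compound for 44 hours at 28 °C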
# ABCG2 block – blocks JC-1 efflux by human ABCG2 transporter; Q9UNQ0; IgMXP3 cells, flow cytometry; inhibition, % at 6.6 µM; actives 0.1% (n = 190,000); AID 1325;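 active = inhibition above 80%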
#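 Test system: IgMXP3 (ABCG2) plus far-red-tagged CCRF-Adr (ABCB1) cells. Reagent: JC-1 dye as substrate. Timing: 10 min exposure at 25 °C with rotation, no wash. Measured by: flow cytometric JC-1 green MFI at 530 nm. Read-out: percent efflux inhibition, scaled nicardipine 100% to DMSO 0%. Control set: nicardipine and DMSO wells.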
# ABCB1 inh – inhibitors of human ABCB1 transporter, ABCG2 counter-screen; CCRF-Adr cells, JC-1 efflux, flow cytometry; P08183; actives 0.067% (n = 190,000); inhibition, % at 6.6 µM; in the data active = inhibition above about 40%;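 note: higher value means more JC-1 retained so stronger ABCB1 efflux block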
# WT yeast gro inh – growth inhibition of WT yeast, mitochondrial fusion screen; mitochondrial fusion phenotypic screen, WT strain; inhibition, % at 10 µM; actives 2.1% (n = 190,000); AID 1362; in the data active = inhibition above about 58%; tested in S. cerevisiae
# Numbers stand for hits; . = inactive; / = no result given. In the library only some 12% were active in any assay of this set; here they are far more common.
SMILES,RAM inhibit,L major viab,ABCG2 block,ABCB1 inh,WT yeast gro inh
O=S(=O)(Nc1ccc(N2CCCCC2)cc1)c1cccs1,.,.,.,.,.
COC(=O)CSc1nnc(CNc2ccc(Cl)cc2)n1-c1ccccc1,.,.,.,.,.
Cc1ccccc1C(=O)O/N=C/c1c(N2CCOCC2)n(C)c2ccccc12,.,99.6,.,.,.
Cc1cc(C)n(CC(O)CN2c3ccccc3Sc3ccccc32)n1 (centres undefined),.,.,.,.,73
Cc1ccc(S(=O)(=O)NCCCNS(C)(=O)=O)cc1,.,.,.,.,.
O=C(COC(=O)C1(c2ccc(F)cc2)CCCC1)Nc1ncc(C(F)(F)F)cc1Cl,.,.,.,.,.
Cc1ccc(SCCc2cc[n+](CC(=O)c3ccccc3)cc2)cc1,.,.,.,.,.
CCC(C)(C)n1nnnc1C(c1ccncc1)N1CCN(c2cccc(OC)c2)CC1 (centres undefined),.,54,.,.,.
CCOc1cc(/C=N/NC(=O)c2cccc([N+](=O)[O-])c2)ccc1OS(=O)(=O)c1ccccc1,.,78,.,.,.
COc1cccc(CNC(=O)CSc2ccc(-c3ccncc3)nn2)c1,.,89,.,.,.
O=C(NCc1cccnc1)C(=O)NCC(c1ccco1)N1CCOCC1 (centres undefined),.,.,.,.,.
Nc1nnnn1NCc1cccc(OCc2ccccc2)c1,.,.,.,.,.
CCOc1ccc(Oc2ccccc2NC(=O)CCNC(C)=O)cc1,.,.,.,.,.
CC(=O)Nc1ccc(N2CC(C)(C)C2=O)cc1,.,.,.,.,.
Cc1ccccc1NC(=O)CSc1nc(N)c2c3c(sc2n1)CSC(C)(C)C3,.,.,.,.,.
NS(=O)(=O)c1ccc(Nc2ncccc2[N+](=O)[O-])cc1,.,75.1,.,.,.
Cc1nc(-c2cccc(NS(=O)(=O)c3ccccc3)c2)cs1,.,.,.,.,.
Cc1ccn2c(C(=O)N/N=C\c3ccc4c(c3)OCO4)c(C)nc2c1,.,85,.,.,.
Cc1cccn2c(=O)c(C=NCc3ccco3)c(Nc3ccc(SC(F)F)cc3)nc12,.,91,.,.,83
CC(C)CC(NC(=O)C(CO)NC(=O)C1CCC(=O)N1)C(N)=O (centres undefined),.,.,.,.,.
CCN(CC(=O)Nc1ccc2c(c1)OCCO2)c1nc(-c2cccnc2)nc2ccccc12,.,52.5,.,.,.
CC(Cc1ccccn1)NC(=O)CCc1nnc(C2CCCCC2)o1 (centres undefined),.,.,.,.,.
CCn1nc(C(=O)OCC(=O)N2CC(=O)Nc3ccccc32)c2ccccc2c1=O,.,.,.,.,.
COc1ccc(-c2cc(CNC(=O)CCl)on2)cc1,.,66.3,.,.,.
Cc1cc(C)nc(Sc2ncnc3c2oc2ccccc23)n1,.,.,.,.,.
SMILES,RAM inhibit,L major viab,ABCG2 block,ABCB1 inh,WT yeast gro inh
COc1ccc(OCCN2C(=O)NC3(CCc4ccccc4C3)C2=O)cc1 (centres undefined),.,.,.,.,.
CC(=O)c1cc(C#N)c(N2CCCC2)nc1C,.,100,.,.,.
O=C(Cc1ccccc1)N/N=C/c1cc(Br)cc(Cl)c1O,.,82,.,.,.
Cc1sc2ncnc(NCCCn3ccnc3)c2c1C,.,55,.,.,.
Cc1ccc2nc(N(CCN(C)C)C(=O)c3cc(Cl)sc3Cl)sc2c1,.,.,.,.,.
CCNC(=O)NC(=O)C(C)OC(=O)CCCSc1nc2ccccc2s1 (centres undefined),.,63.7,.,.,.
CC(C)c1ccc(NC(=O)c2cc(S(=O)(=O)NCC3COc4ccccc4O3)ccc2F)cc1 (centres undefined),.,.,.,.,62
COc1ccccc1N1CCN(C(=O)Nc2cccc(Cl)c2)CC1,.,78,.,.,.
O=C1c2ccccc2C(=O)N1CC#CCN1CCN(C2CCCCC2)CC1,.,.,.,.,.
Cn1c(/C(C#N)=C/c2cccc(O)c2)nc2ccccc21,.,89,.,.,.
CC(=O)c1cc(-c2ccccc2)n(CCC(=O)NC2CCCCCCC2)c1C,.,.,.,.,.
O=C(N/N=C\CCc1ccccc1)c1ccco1,.,.,.,.,.
COc1ccc(O)c(/C=N/NC(=O)c2ccc(CSc3nc(C)cc(C)n3)cc2)c1,.,99,.,.,.
Cc1cccc(OCCC(=O)Nc2ccc(F)c(Cl)c2)c1,.,65,.,.,.
Cc1ccc2c(C)nc(N/C(N)=N/S(=O)(=O)c3ccc([N+](=O)[O-])cc3)nc2c1,.,88,.,.,.
COc1ccc(S(=O)(=O)NCC(c2cccnc2)N2CCN(c3ccccc3OC)CC2)cc1C (centres undefined),.,98,.,.,.
CC1CN(CC(O)COc2ccc(C(=O)c3ccccc3)cc2)CC(C)O1 (centres undefined),.,79.0,.,.,.
CC(C)CC1=NN(C(=O)c2ccncc2)C(O)(C(F)(F)F)C1 (centres undefined),.,.,.,.,.
O=C(Nc1ccc(N2CCN(C(=O)c3ccco3)CC2)c(Cl)c1)c1cc2ccccc2o1,.,96,.,.,.
CCOC(=O)c1[nH]c2ccccc2c1NC(=O)c1ccc(S(=O)(=O)N2CCCCC2)cc1,.,.,.,.,.
O=C(NN=C1CCCC1)C1COc2ccccc2O1 (centres undefined),.,.,.,.,.
O=C(Nc1ccc2oc(-c3ccccc3Cl)nc2c1)c1ncn[nH]1,.,94,.,.,.
CN(c1ccccc1)S(=O)(=O)c1ccc(Cl)c(C(=O)Nc2nc3ccccc3[nH]2)c1,.,99.2,.,.,.
CCOC(=O)CSc1c(-c2ccc(Cl)cc2)[nH]c2ccccc12,.,.,.,.,.
Clc1ccc(COn2c(-c3ccc(Cl)cc3)nc3ccccc32)cc1,9.1,.,.,.,.
Cc1ccc(Cn2nc(C)c(NC(=O)CCCn3nc(C)c([N+](=O)[O-])c3C)c2C)cc1,.,51.5,.,.,.
Cc1ccc(SCC(=O)N2N=CCC2c2ccccc2)cc1 (centres undefined),.,84.4,.,.,.
Cc1cc(=O)oc2cc(OCc3ccc(S(=O)(=O)N4CCOCC4)cc3)ccc12,.,80,.,.,.
CCn1c(/C=C/c2c(C)[nH]c3ccccc23)nc2ccccc2c1=O,.,.,.,.,.
COc1ccc(OC)c(N2Cc3cc(C)c(C)cc3C2)c1,.,86.5,.,.,.
